Bioassay records: PubChem BioAssay, several laboratories
APP 5'UTR act = activates APP 5'UTR luciferase reporter. SH-SY5Y APP 5'UTR luciferase reporter, luminescence; zero percent = DMSO vehicle wells. activation, % at 2 µM. 190,000 compounds, 1% hits;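 active = activation above a set limit, based on mean plus 3 SD of controls, cut at about 140% in these data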
NF-kB neuron act = raises NF-kB expression in human neuronal cells; AID 1239; 190,000 compounds, 1.6% hits; fold change at 12.5 µM; NF-kB reporter expression; stronger effect = higher value; in the data active = fold change above about 3.3
STAT3 act = activators of IL-6 induced STAT3 signaling; U3A cells, IL-6 STAT3-luciferase reporter, luminescence; 100% = signal with IL-6 EC80 alone; activation (% of control), % at 5.6 µM; 190,000 compounds, 0.91% hits;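 active = activation above the screen-wide mean of compound activation plus 3 SD, cut at about 130% in these data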;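 also: 0% = background luminescence of wells with medium and substrate only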
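Test system: STAT3-luciferase reporter U3A cells; Detection: reporter luminescence signal; Times: 1 h compound pre-exposure, 6 h IL-6 stimulation, 37 °C; Benchmarks: IL-6-only high control; Also added: IL-6 stimulus at 33 ng/mL final.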
STAT1 activator = STAT1 signaling activation. NIH 3T3 STAT1-luciferase reporter, IFN-gamma, luminescence; 100% = IFN-gamma alone, no compound. activation (% of control), % at 5.5 µM. 200,000 compounds, 2.6% hits;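 active = activation above the screen-wide mean activation plus 3 SD, cut at about 130% in these data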;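 also: raw ratio to IFN-gamma control signal so 100% means no change and 0% no light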
STAT3 inh = STAT3 signaling inhibition. U3A cells, IL-6 STAT3-luciferase reporter, luminescence; host cell line lacks STAT1. inhibition, % at 5.5 µM. 190,000 compounds, 0.89% hits;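 active = inhibition above the mean inhibition across all screened compounds plus 3 SD, cut at about 44% in these data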;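 also: 0% = DMSO only wells and 100% = 100 µM nifuroxazide control wells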
STAT1 inh = reduces IFN-gamma driven STAT1 reporter signal; AID 920; NIH 3T3 STAT1-luciferase reporter, luminescence; inhibition, % at 5.5 µM; 200,000 compounds, 0.35% hits;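 active = inhibition above a set limit, the mean inhibition across all tested compounds plus 3 SD, cut at about 34% in these data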;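 also: 0% = IFN-gamma with DMSO and 100% = IFN-gamma with 300 µM nifuroxazide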
STAT1 act conf = STAT1 activation, confirmation assay; shares compounds with STAT1 activator; NIH 3T3 STAT1-luciferase reporter, IFN-gamma potentiation, luminescence; 100% = IFN-gamma EC80 alone, no compound; activation (% of control), % at 5.7 µM; 1,200 compounds, 97% hits;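 active = activation above a set limit carried over from the earlier primary STAT1 screen, cut at about 140% in these data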;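 also: simple ratio to median IFN-gamma plus DMSO wells so 0% means no light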
NFkB act STAT1ct = counter-screen for STAT1 activators: NF-kappaB activation | activation (% of control), % at 5.7 µM | 1,200 compounds, 43% hits | HEK293T NF-kB luciferase reporter, TNF-alpha stimulated, luminescence; 100% = TNF-alpha with vehicle only | shares compounds with STAT1 activator;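 active = activation above the mean of solvent-only control wells plus 3 SD, set per campaign, cut at about 130% in these data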;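 also: TNF-alpha given at a submaximal dose yielding about 80% of full reporter signal; values are well signal over median control so 100% means no change and 0% no light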
STAT3 act STAT1c = human STAT3 activation in STAT1 activator counter-screen. shares compounds with STAT1 activator. U3A cells STAT3-luciferase reporter, IL-6, luminescence; cells lack STAT1; 100 = IL-6 alone, no compound effect. activation (% of control), % at 5.7 µM. 1,200 compounds, 46% hits. AID 1316;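 active = activation above the solvent-only control well mean plus 3 SD, set per plate batch, cut at about 110% in these data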;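 also: 0% = no luminescence and 100% = median IL-6 plus DMSO wells; higher means more STAT3 reporter activation so hits are non-selective activators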
Starred values were filed as active, the others as inactive. Rows were chosen to be rich in hits. Some 5.1% of all compounds tested hit in one or more screens of this group.

What do the screens show for `CCOC(=O)c1nc(NNC(C)=O)sc1C`?
APP 5'UTR act: 13; NF-kB neuron act: 1.1; STAT3 act: 94; STAT1 activator: 99; STAT3 inh: 11; STAT1 inh: 0

What do the screens show for `O=C1OC(c2ccccc2)=C/C1=C/N1CCCCC1`?
APP 5'UTR act: 65; NF-kB neuron act: 1.3; STAT3 act: 111; STAT1 activator: 170*; STAT3 inh: -9; STAT1 inh: -77; STAT1 act conf: 160*; NFkB act STAT1ct: 119; STAT3 act STAT1c: 117*

What do the screens show for `Fc1ccccc1CSc1nnc(-c2cccnc2)o1`?
APP 5'UTR act: 72; NF-kB neuron act: 3.5*; STAT3 act: 101; STAT1 activator: 161*; STAT3 inh: 8; STAT1 inh: -65; STAT1 act conf: 147*; NFkB act STAT1ct: 119; STAT3 act STAT1c: 110

What do the screens show for `O=C(Nc1ccc(O)cc1)c1c(O)c2c([nH]c1=O)CCCC2`?
APP 5'UTR act: 162*; NF-kB neuron act: 1; STAT3 act: 83; STAT1 activator: 155*; STAT3 inh: 24; STAT1 inh: -65; STAT1 act conf: 205*; NFkB act STAT1ct: 139*; STAT3 act STAT1c: 93

Results for COc1ccc(/C(N)=N/OC(=O)c2cccs2)cc1OC ?
APP 5'UTR act: 66; NF-kB neuron act: 1.9; STAT3 act: 105; STAT1 activator: 159*; STAT3 inh: -3; STAT1 inh: -66; STAT1 act conf: 140*; NFkB act STAT1ct: 118; STAT3 act STAT1c: 104

How did Cc1ccn2c(c1)nc(=S)n2C(=O)c1ccco1 do in these assays?
APP 5'UTR act: 161*; NF-kB neuron act: 8.5*; STAT3 act: 102; STAT1 activator: 217*; STAT3 inh: 1; STAT1 inh: -129; STAT1 act conf: 193*; NFkB act STAT1ct: 152*; STAT3 act STAT1c: 122*

How did CCCCCCOc1ccc(/C(N)=N/O)cc1 do in these assays?
APP 5'UTR act: 78; NF-kB neuron act: 6.8*; STAT3 act: 113; STAT1 activator: 161*; STAT3 inh: -12; STAT1 inh: -67; STAT1 act conf: 157*; NFkB act STAT1ct: 129; STAT3 act STAT1c: 121*

What do the screens show for `CCc1ccc(C2c3[nH]c4ccccc4c3CCN2C(=O)CNC(N)=O)cc1` (stereo not drawn)?
APP 5'UTR act: -1; NF-kB neuron act: 1.1; STAT3 act: 122; STAT1 activator: 98; STAT3 inh: -18; STAT1 inh: 0

How did Cc1cc(C)n(-c2ccc(C(=O)OCC(=O)NCc3ccco3)cc2)n1 do in these assays?
APP 5'UTR act: 14; NF-kB neuron act: 1.2; STAT3 act: 100; STAT1 activator: 101; STAT3 inh: 9; STAT1 inh: -2

Results for Cc1ccc(Nc2nc(CSc3nnc(-c4ccccc4C)n3C)cs2)cc1 ?
APP 5'UTR act: 14; NF-kB neuron act: 1.6; STAT3 act: 106; STAT1 activator: 104; STAT3 inh: -5; STAT1 inh: -5

What do the screens show for `c1ccc2oc(-c3ccc4nc[nH]c4c3)nc2c1`?
APP 5'UTR act: 138*; NF-kB neuron act: 5.2*; STAT3 act: 93; STAT1 activator: 151*; STAT3 inh: 9; STAT1 inh: -56; STAT1 act conf: 205*; NFkB act STAT1ct: 135*; STAT3 act STAT1c: 97

How did COc1ccc(-n2ncc3c(NCC4CCCO4)ncnc32)cc1 (stereo not drawn) do in these assays?
APP 5'UTR act: 114; NF-kB neuron act: 2.7; STAT3 act: 94; STAT1 activator: 172*; STAT3 inh: 10; STAT1 inh: -79; STAT1 act conf: 182*; NFkB act STAT1ct: 131; STAT3 act STAT1c: 122*

Results for N#C/C(=C/c1ccc(N2CCOCC2)o1)C(=O)Nc1ccccc1 ?
APP 5'UTR act: 162*; NF-kB neuron act: 4.4*; STAT3 act: 96; STAT1 activator: 160*; STAT3 inh: 10; STAT1 inh: -64; STAT1 act conf: 195*; NFkB act STAT1ct: 130; STAT3 act STAT1c: 98

What do the screens show for `Cc1cccc(NC(=O)Nc2cccc(C)n2)n1`?
APP 5'UTR act: 18; NF-kB neuron act: 1.5; STAT3 act: 91; STAT1 activator: 111; STAT3 inh: 15; STAT1 inh: -12

Results for Cc1ccc(C(=O)Nc2nc3c(s2)CCCC3)o1 ?
APP 5'UTR act: 166*; NF-kB neuron act: 7.3*; STAT3 act: 79; STAT1 activator: 155*; STAT3 inh: 26; STAT1 inh: -37; STAT1 act conf: 209*; NFkB act STAT1ct: 115; STAT3 act STAT1c: 93

Results for Cc1ccc(/C=N/Nc2nc3ccccc3[nH]2)s1 ?
APP 5'UTR act: 135*; NF-kB neuron act: 3.8*; STAT3 act: 121; STAT1 activator: 157*; STAT3 inh: -18; STAT1 inh: -63; STAT1 act conf: 190*; NFkB act STAT1ct: 149*; STAT3 act STAT1c: 121*

What do the screens show for `CCOc1ccccc1N1CCN(Cc2cccc(OC)c2OC)CC1`?
APP 5'UTR act: 2; NF-kB neuron act: 1.5; STAT3 act: 92; STAT1 activator: 95; STAT3 inh: 14; STAT1 inh: 6

How did Cc1ccc2nc(SCC(=O)c3c[nH]c4ccccc34)[nH]c2c1 do in these assays?
APP 5'UTR act: -2; NF-kB neuron act: 1.1; STAT3 act: 131; STAT1 activator: 98; STAT3 inh: -32; STAT1 inh: 0

Results for CNc1oc(/C=C/c2ccccc2)nc1C#N ?
APP 5'UTR act: 112; NF-kB neuron act: 5.3*; STAT3 act: 103; STAT1 activator: 154*; STAT3 inh: -8; STAT1 inh: -60; STAT1 act conf: 167*; NFkB act STAT1ct: 136*; STAT3 act STAT1c: 104

Results for O=C(Nc1nccs1)c1ccc(-c2ccccc2Cl)o1 ?
APP 5'UTR act: 156*; NF-kB neuron act: 2.7; STAT3 act: 116; STAT1 activator: 152*; STAT3 inh: -8; STAT1 inh: -58; STAT1 act conf: 178*; NFkB act STAT1ct: 136*; STAT3 act STAT1c: 107
